Converted amounts (≈) assume the structure as drawn. The source made the active and inactive calls.

A word on the fraction unbound: it is free concentration divided by total concentration. Lower therefore signals extensive binding. As usually defined, the solubility is how much of the substance goes into solution per volume. A lower solubility goes with little dissolved substance. As a reminder, the logD is the decadic logarithm of the distribution of all forms, ionised or not, between an organic phase and buffer at a given pH. The low end stands for a more hydrophilic compound, the high end for a more lipophilic compound. For orientation: clearance means a measure of how efficiently the substance is removed, as volume per time. Read a high clearance as a high capacity for elimination. The term half-life denotes the time needed for the level to fall by half in the phase considered. The low end stands for fast loss, the high end for slow loss. By Vdss is commonly meant the apparent volume that relates the amount in the body to the concentration in plasma or blood.

In series [1] the target is 3',5'-cyclic-AMP phosphodiesterase 4B (Homo sapiens, UniProt Q07343). Description: Inhibition of human recombinant PDE4B using [3H]cAMP by packard topcount scintillation counting analysis.
Series [2] concerns PBMC. Description: Antiinflammatory activity in human PBMC assessed as inhibition of LPS-induced TNFalpha production after 20 hrs by fluorescence linked immunosorbant assay. In kind it is functional, cell-based.
Series [3] is described as follows: Fraction unbound in human plasma. The class given is ADME, cell-free.
The nature of series [4]: Aqueous solubility of the compound at pH 7.4. In kind it is physicochemical. The following applies: aqueous medium.
Series [5] in a line: Lipophilicity, log D of the compound. In kind it is physicochemical. The following applies: octanol/water.
Series [6] is described as follows: Clearance in rat at 1 mg/kg, iv. More on the design: dose 1 mg/kg, route intravenous. Particulars: in vivo. In kind it is ADME, organism-based. The method in brief:
(§1)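 Rat pharmacokinetics were run at 1 mg/kg, given iv or by intratracheal instillation, with 2−3 animals per study.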

The nature of series [7]: (§2) Volume of distribution at steady state in rat at 1 mg/kg, iv. In kind it is ADME, organism-based. More on the design: dose 1 mg/kg, route intravenous. Particulars: in vivo, read-out: Vdss.
A short description of series [8]: (§3) Half life in rat at 1 mg/kg, iv. The class given is ADME, organism-based. More on the design: dose 1 mg/kg, route intravenous. The following applies: in vivo. The method in brief:
as §1

Series [9] has as its target Cytochrome P450 3A4 (Homo sapiens, UniProt P08684). As to the kind of experiment: Inhibition of CYP3A4 (unknown origin). In kind it is ADME.
Series [10] deals with Cytochrome P450 2C9 (Homo sapiens, UniProt P11712). As to the kind of experiment: Inhibition of CYP2C9 (unknown origin). In kind it is ADME.
The target of series [11] is Cytochrome P450 2D6 (Homo sapiens, UniProt P10635). Description: Inhibition of CYP2D6 (unknown origin). In kind it is ADME.
In series [12] the target is T1, Cytochrome P450 1A2 (Homo sapiens, UniProt P05177).
T1 sequence (P05177 whole entry): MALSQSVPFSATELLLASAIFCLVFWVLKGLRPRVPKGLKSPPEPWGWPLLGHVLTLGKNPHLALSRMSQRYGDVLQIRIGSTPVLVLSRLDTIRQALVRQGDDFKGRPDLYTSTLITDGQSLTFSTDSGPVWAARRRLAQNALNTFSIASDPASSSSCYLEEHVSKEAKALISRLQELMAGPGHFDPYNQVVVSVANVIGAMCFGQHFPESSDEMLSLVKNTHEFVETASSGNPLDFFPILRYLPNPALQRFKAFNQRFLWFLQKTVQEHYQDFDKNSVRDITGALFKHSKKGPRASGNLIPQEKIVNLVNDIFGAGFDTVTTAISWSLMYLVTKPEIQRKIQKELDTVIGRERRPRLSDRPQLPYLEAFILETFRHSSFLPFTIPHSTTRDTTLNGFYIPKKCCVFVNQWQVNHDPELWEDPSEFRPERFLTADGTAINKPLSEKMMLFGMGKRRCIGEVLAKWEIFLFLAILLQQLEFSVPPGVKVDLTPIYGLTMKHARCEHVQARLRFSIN
Description: Inhibition of CYP1A2 (unknown origin). The class given is ADME.

Series [13] has as its target Cytochrome P450 2C19 (Homo sapiens, UniProt P33261). Description: Inhibition of CYP2C19 (unknown origin). In kind it is ADME.
Series [14] has as its system Rattus norvegicus. As to the kind of experiment: Antiinflammatory activity in Sprague-Dawley rat assessed as inhibition of LPS-induced bronchoalveolar lavage neutrophils at 1 mg/ml, inhalation administered as nebulized suspension. In kind it is functional, organism-based. The method in brief:
(§4)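 Rats were given the compound as an aqueous nebulized aerosol by nose-only inhalation 30 min before LPS challenge. Dose is expressed as mg/mL nebulizer concentration. Lung neutrophilia was the readout, and terminal lung concentration (nM) was measured. Groups held 8−10 animals per treatment.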

Series [15] deals with Rattus norvegicus. Description: Apparent volume of distribution in rat at 1 mg/kg, iv. More on the design: dose 1 mg/kg, route intravenous. The class given is ADME, organism-based. The following applies: in vivo. In a few lines:
as §1

The subject of series [16] is Rattus norvegicus. As to the kind of experiment: Antiinflammatory activity in Sprague-Dawley rat assessed as inhibition of LPS-induced bronchoalveolar lavage neutrophils at 0.03 mg/ml, inhalation administered as nebulized suspension. In kind it is functional, organism-based. In a few lines: as §4
Series [17] deals with Rattus norvegicus. Description: Antiinflammatory activity in Sprague-Dawley rat assessed as inhibition of LPS-induced bronchoalveolar lavage neutrophils at 0.01 to 0.1 mg/ml, inhalation administered as nebulized suspension. In kind it is functional, organism-based. In a few lines:
as §4

In series [18] the test system is Rattus norvegicus. Description: Antiinflammatory activity in Sprague-Dawley rat assessed as inhibition of LPS-induced bronchoalveolar lavage neutrophils up to 350 nM, inhalation administered as nebulized […] treated 12 hr before LPS challenge. The class given is functional, organism-based. The method in brief:
(§5)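 Duration protocol: rats received a nose-only inhalation of nebulized aqueous compound solution 12 h before LPS challenge. Dose is expressed as mg/mL nebulizer concentration. Readout was LPS-induced pulmonary neutrophilia, with terminal lung concentration (nM) measured. Groups held 8−10 animals per treatment.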

Series [19] relates to Blood. As to the kind of experiment: Antiinflammatory activity in human whole blood assessed as inhibition of LPS-induced TNFalpha production after 20 hrs by ELISA. In kind it is functional, tissue-based.
Series [20] can be described thus: Intrinsic clearance in human liver microsomes. The class given is ADME. The following applies: read-out: CLH.
The test system of series [21] is Rattus norvegicus. The series is described as §2. The following applies: in vivo. More on the design: dose 1 mg/kg, route intravenous. The class given is ADME, organism-based.
Series [22] relates to Rattus norvegicus. The series is described as §3. The class given is ADME, organism-based. The following applies: in vivo. More on the design: dose 1 mg/kg, route intravenous. The method in brief: as §1
The nature of series [23]: Half life in rat at 1 mg/kg, it. The class given is ADME, organism-based. More on the design: dose 1 mg/kg, route endotracheal. The following applies: in vivo, inhaled or intranasal. In a few lines:
as §1

For series [24], the system named is Rattus norvegicus. Description: Antiinflammatory activity in Sprague-Dawley rat assessed as inhibition of LPS-induced bronchoalveolar lavage neutrophils measured as LPS duration at 0.03 to 3 mg/ml, inhalation administered as nebulized suspension. The class given is functional, organism-based. The method in brief:
as §5

For series [25], the system named is Blood. Description: tissue or blood. Particulars: Rattus norvegicus, 20 h, read-out: pIC50 (converted).

3',5'-cyclic-AMP phosphodiesterase 4B, sequence (Q07343 whole entry): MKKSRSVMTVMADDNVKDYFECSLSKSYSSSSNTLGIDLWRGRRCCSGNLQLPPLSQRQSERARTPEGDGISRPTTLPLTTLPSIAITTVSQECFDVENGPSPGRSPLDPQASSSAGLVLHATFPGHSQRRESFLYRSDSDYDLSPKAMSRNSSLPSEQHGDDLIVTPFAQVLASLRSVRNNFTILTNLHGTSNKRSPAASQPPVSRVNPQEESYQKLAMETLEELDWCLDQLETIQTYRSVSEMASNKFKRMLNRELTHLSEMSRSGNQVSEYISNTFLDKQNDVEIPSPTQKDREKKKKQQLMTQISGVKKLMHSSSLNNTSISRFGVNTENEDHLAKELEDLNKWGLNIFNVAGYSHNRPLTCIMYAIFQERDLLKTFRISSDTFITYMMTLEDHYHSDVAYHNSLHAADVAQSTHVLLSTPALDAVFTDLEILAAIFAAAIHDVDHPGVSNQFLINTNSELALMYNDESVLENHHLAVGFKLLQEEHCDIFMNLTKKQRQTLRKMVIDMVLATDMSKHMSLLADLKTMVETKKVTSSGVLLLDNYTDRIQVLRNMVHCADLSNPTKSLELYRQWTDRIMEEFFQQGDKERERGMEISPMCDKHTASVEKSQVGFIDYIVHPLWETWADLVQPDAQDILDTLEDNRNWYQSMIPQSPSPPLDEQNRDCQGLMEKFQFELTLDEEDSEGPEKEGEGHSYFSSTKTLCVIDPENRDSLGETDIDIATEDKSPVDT
Cytochrome P450 2C19, sequence (P33261 whole entry): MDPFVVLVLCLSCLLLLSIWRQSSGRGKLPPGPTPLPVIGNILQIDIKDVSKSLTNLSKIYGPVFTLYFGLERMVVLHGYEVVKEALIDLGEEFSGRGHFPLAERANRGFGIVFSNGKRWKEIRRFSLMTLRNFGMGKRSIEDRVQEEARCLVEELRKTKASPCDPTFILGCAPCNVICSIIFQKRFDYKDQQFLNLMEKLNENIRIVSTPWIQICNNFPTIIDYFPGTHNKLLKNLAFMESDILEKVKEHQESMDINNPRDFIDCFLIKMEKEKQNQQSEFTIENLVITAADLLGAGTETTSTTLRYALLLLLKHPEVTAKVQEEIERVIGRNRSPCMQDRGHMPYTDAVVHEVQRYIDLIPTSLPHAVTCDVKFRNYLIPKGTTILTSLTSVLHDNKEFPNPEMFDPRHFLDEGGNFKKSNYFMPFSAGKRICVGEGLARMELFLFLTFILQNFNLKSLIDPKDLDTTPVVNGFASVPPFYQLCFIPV
Cytochrome P450 2C9, sequence (P11712 whole entry): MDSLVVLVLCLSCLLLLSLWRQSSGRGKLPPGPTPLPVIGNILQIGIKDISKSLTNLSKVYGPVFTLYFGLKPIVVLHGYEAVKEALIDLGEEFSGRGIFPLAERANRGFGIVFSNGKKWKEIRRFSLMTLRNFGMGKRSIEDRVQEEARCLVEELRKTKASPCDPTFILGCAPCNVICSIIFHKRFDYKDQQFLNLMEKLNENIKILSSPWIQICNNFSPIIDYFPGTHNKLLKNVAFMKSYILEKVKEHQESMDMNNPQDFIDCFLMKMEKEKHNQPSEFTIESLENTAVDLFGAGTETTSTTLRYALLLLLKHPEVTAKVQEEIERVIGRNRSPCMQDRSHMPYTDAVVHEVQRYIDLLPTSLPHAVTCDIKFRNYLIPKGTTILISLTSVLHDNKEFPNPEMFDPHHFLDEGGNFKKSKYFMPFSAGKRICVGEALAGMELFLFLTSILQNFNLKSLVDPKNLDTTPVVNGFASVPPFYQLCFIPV
Cytochrome P450 3A4, sequence (P08684 whole entry): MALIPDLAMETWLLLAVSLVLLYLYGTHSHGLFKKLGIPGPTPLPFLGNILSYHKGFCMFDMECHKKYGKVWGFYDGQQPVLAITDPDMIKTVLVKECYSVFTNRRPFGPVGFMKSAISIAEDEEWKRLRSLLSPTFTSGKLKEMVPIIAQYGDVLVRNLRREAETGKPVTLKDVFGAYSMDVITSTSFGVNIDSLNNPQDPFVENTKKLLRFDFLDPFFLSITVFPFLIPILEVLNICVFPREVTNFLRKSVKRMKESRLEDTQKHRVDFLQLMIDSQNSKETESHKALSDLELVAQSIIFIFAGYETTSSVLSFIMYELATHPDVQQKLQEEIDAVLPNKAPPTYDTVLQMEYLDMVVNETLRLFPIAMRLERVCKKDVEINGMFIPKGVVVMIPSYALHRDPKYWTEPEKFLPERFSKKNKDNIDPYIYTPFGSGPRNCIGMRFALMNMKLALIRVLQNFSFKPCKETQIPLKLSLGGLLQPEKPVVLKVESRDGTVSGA
Cytochrome P450 2D6, sequence (P10635 whole entry): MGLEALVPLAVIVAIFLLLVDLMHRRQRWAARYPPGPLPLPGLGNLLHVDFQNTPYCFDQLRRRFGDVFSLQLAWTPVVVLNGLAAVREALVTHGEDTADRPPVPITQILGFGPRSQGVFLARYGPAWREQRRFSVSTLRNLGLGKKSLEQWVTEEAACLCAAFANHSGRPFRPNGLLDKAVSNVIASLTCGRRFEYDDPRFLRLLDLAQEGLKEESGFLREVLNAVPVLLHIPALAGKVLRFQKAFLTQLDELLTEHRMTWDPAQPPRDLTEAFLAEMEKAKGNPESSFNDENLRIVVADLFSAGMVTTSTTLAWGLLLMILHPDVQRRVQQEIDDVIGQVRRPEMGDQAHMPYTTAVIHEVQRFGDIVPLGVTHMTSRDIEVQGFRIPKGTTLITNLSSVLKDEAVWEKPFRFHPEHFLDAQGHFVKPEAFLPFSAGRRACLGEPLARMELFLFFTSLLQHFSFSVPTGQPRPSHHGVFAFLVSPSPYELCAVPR

`Cc1cccc2nc(C(=O)N[C@H]3CC[C@@H](NC(=O)c4cc(F)cnc4Oc4cccc(-c5ccc(CN6CCC(N7CCCC7)CC6)cc5)c4)CC3)cn12`: the IC50 in series [1] was 0.0398 nM; in series [2], 0.251 nM; in series [9], more than 1000 nM; in series [10], more than 1000 nM; in [11], more than 1000 nM; in series [12], more than 1000 nM. Moreover, the IC50 in [13] was more than 1000 nM. Moreover, in series [3], the fraction unbound worked out at 0.02. This molecule also returned a solubility in [4] of more than 1400 µM. Moreover, the logD in series [5] came out at 3.2. The clearance in [6] worked out at 79 mL/min/kg. The Vd in series [7] came out at 60 L/kg. The half-life in series [8] was 12 h. Moreover, the inhibition entry in series [14] was “Active”. Further, the Vz/F in series [15] was determined as 80 L/kg.

As for `COc1cccc(Nc2c(C(N)=O)cnc3c(C)cc(S(=O)(=O)c4cccc(C(=O)N(C)C)c4)cc23)c1` [GSK-256066], the inhibition result in series [16] and in series [24] was “Active” in each case. The inhibition entry in [17] and in series [18] was “inactive” in each case. In addition, the IC50 in [1] is less than 0.01 nM; in series [2] it was 0.00316 nM; in [19] it was 0.316 nM; in series [25], 0.251 nM. This molecule also registered a fraction unbound in series [3] of 0.015. Moreover, the solubility in [4] was found to be 1.2 µM (≈ 0.622 µg/mL). Also, the microsomal CLint in series [20] was more than 150 µL/min/mg. The molecule also yielded a Vdss in series [21] of 0.75 L/kg. In series [22], this molecule displayed a t1/2 of 14.9 h. In addition, the half-life in series [23] is 8.1 h.

For the origin of these results see ChEMBL document CHEMBL3286180, “Efficacious inhaled PDE4 inhibitors with low emetic potential and long duration of action for the treatment of COPD” (J Med Chem, 2014).
